Source: PubChem
Sampled rows, rich in hits. Any-hit rate of the full collection: about 2.1%.
Scp1 inh = inhibitors of human Scp-1 phosphatase | Q9GZU7 | Recombinant Scp1, phosphopeptide, malachite green phosphate absorbance | inhibition, % at 20 µM | 340,000 tested, 0.88% active | AID 493091;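 active = inhibition above about 50% at 20 µM, limit read from the data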;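 also: plate controls were DMSO wells with enzyme for no effect and wells lacking enzyme for full effect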
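Test system: SCP-1 phosphatase catalytic domain, residues 76-261 | Compound dosing: One concentration, 20 µM, with 1.0% DMSO | Schedule: 45 min room-temperature reaction, 5 min colour, 30 min stabiliser | Detection: Absorbance at 630 nm | Read-out basis: % inhibition of SCP-1 phosphate liberation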
GRK2 aptamer HTS = human GRK2 inhibition via aptamer displacement. AID 488847. bead flow cytometry, FAM-aptamer displacement from GRK2. inhibition of aptamer binding, % at 10 µM. P25098. 330,000 tested, 0.59% active;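 active = inhibition of aptamer binding above 40%, roughly 3 SD of noise, on plates passing a quality check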;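 also: median bead fluorescence of bound FAM aptamer so fluorescent compounds give negative values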
LMPTP inh = LMPTP (human) inhibition | recombinant LMPTP-A, OMFP fluorogenic substrate, fluorescence intensity | inhibition, % at 20 µM | 360,000 tested, 0.22% active | AID 651560;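 active = compounds that cut the enzyme signal by at least half of the control window in the single-dose screen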;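 also: plate controls were DMSO wells with enzyme plus substrate for no effect and substrate without enzyme for full effect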
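Test system: LMPTP-A phosphatase enzyme. Amount: LMPTP-A at 0.625 nM final in the reaction. Reagent: OMFP substrate, 400 µM final. Times: 50 min at room temperature. Signal: endpoint fluorescence intensity from OMFP dephosphorylation. Read-out basis: % inhibition. Benchmarks: no-enzyme and uninhibited controls.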
SUMO1-SIM PPI = modulators of human SUMO1-mediated protein-protein interactions; P63165; SUMO1 binding to a labelled peptide, TR-FRET, 1 h; inhibition, % at 20 µM; 360,000 tested, 0.33% active; AID 602429; in the data active = inhibition above about 37%
STEP inh = STEP (human) phosphatase inhibition. P54829. recombinant STEP, OMFP fluorogenic substrate, fluorescence. inhibition, % at 20 µM. 360,000 tested, 0.25% active;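 active = inhibition at 20 µM, scaled per plate between control wells, above about 37%, limit read from the data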;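 also: 0% = DMSO with enzyme and substrate and 100% = substrate only without enzyme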
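System: STEP phosphatase, cell-free reaction; Buffer or medium: Bis-Tris pH 6.0 buffer with DTT, detergent; Incubation: 20 min at room temperature, dark; Measured by: fluorescence, 480/540 nm.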
DNMT1 block = blocks human DNA methyltransferase DNMT1 | P26358 | DNMT1 molecular beacon, Hinp1I cleavage, fluorescence | inhibition (reported as % activation of signal), % at 10 µM | 360,000 tested, 0.83% active | AID 588458; in the data active = inhibition above about 50%
An asterisk follows results filed as active; · = no result shown.

SMILES | Scp1 inh | GRK2 aptamer HTS | LMPTP inh | SUMO1-SIM PPI | STEP inh | DNMT1 block
CCC(CO)Oc1cc(NC(=O)c2ccc(N)cc2)c2ncn(C(C)C)c2c1 (stereo not given) | 5 | 9 | 2 | 102* | -2 | -7
Cc1cc(OCC(=O)Nc2cccnc2)c2c(C)c(C)c(=O)oc2c1 | 2 | 0 | 2 | 76* | 4 | 5
CN(C)C(=O)c1cccc(-c2cnc3c(NC=O)cc(-c4ccccc4N(C)C)cn23)c1 | · | · | -4 | -4 | -67 | 141*
O=C(Nc1ccc2c(c1)C(=O)NC2=O)c1ccc2ncsc2c1 | -10 | 0 | 0 | 42* | -4 | -1
CN(Cc1c(C(=O)N/N=C/c2ccccc2O)nnn1-c1nonc1N)C1CCCCC1 | · | · | 1 | 3 | 0 | 59*
CCN1/C(=C\c2ccc3cc(C)ccc3[n+]2CC)Sc2cc(C)c(C)cc21 | 13 | · | 44 | -51 | 1 | -8
CC(NC1=CC(=O)c2cccnc2C1=O)C(O)c1ccccc1 (stereo not given) | 0 | · | 7 | -18 | 1 | 72*
CC(C)Cn1c(=O)[nH]c(=O)c2c(C(F)(F)F)cc(-c3ccccc3)nc21 | -6 | 0 | 0 | 1 | -2 | 9
Cc1nc(-c2ccccc2)sc1C1(C)CC(c2cccc(F)c2)=NO1 (stereo not given) | -4 | 2 | 3 | 1 | -1 | -7
CSc1ccc(C(=O)C2CCCN(C(=O)c3ccc4c(c3)no[n+]4[O-])C2)cc1 (stereo not given) | -7 | 0 | 0 | -35 | 0 | 0
O=C(/C=C/c1ccco1)N1CCc2ccccc21 | -1 | 0 | 2 | -13 | 3 | 4
O=S1(=O)CC(N2CCSCC2)CN1Cc1cn(Cc2ccc(C(F)(F)F)cc2)nn1 (stereo not given) | · | · | 1 | -3 | · | ·
O=C(CSc1nc2ccccc2c(=O)n1-c1ccc(F)cc1)Nc1cc(S(=O)(=O)N2CCOCC2)ccc1Cl | -11 | 53* | 2 | 2 | 9 | -3
NC(=O)c1ccc(Nc2ccc([N+](=O)[O-])cc2[N+](=O)[O-])cc1 | 9 | 5 | 2 | -31 | 3 | 22
O=C(O)c1ccc(N=Nc2c(O)[nH]c3ccc(Br)cc23)cc1 | 44 | 7 | 10 | -5 | -1 | 0
O=C(O)C1C2C=CC(O2)C1C(=O)NCCC1=CCCCC1 (stereo not given) | 38 | 4 | -2 | 4 | 7 | 53*
O=C(O)CCCCCNc1nc(-c2ccccc2)nc2ccccc12 | -5 | 2 | 59* | 12 | 1 | 1
CCCc1nc(-c2cc3ccc(C)cc3[nH]c2=O)no1 | -5 | 0 | -1 | -9 | -2 | 4
Cc1cc(C(=O)N/N=C/c2cc(Br)cc(Br)c2OC(=O)c2cccc(F)c2)n[nH]1 | 87* | 2 | 65* | 7 | 1 | 35
COc1ccccc1CNC(=O)CN1CCN(c2ccc(C(C)=O)cc2)CC1 | 4 | 0 | -1 | 4 | -3 | 4
CN(C)CCCN(C(=O)c1ccc(Br)s1)c1nc2cc3c(cc2s1)OCCO3 | 1 | 0 | 0 | -1 | 1 | 1
COc1ccc(-c2nnc3ccc(SCC(=O)NCc4ccco4)nn23)cc1 | 19 | 2 | 0 | 0 | -1 | 1
CC(C)N1CCC(C)(C(=O)Nc2cccc(Oc3ccccc3)c2)C1 (stereo not given) | · | · | -1 | 2 | -1 | 3
O=[N+]([O-])c1c(Nc2ccc(O)cc2)cc(Cl)c2nonc12 | -13 | 1 | 0 | -23 | 49* | 27
COc1c(N2CCN(C(=S)NCc3ccccc3)C(C)C2)c(F)cc2c(=O)c(C(=O)O)cn(C3CC3)c12 (stereo not given) | -12 | 1 | 53* | 5 | -10 | 10
Nc1cccc2cc(S(=O)(=O)O)ccc12 | 62* | · | 4 | 25 | 22 | 62*
CCc1ccc(N=C2NC(=O)/C(=C/c3ccc(OCC(=O)O)c(OC)c3)S2)cc1 | 11 | · | -1 | -4 | 1 | 0
CN(C)CCNC(=O)C1Cc2c(-c3ccccc3Oc3ccccc3)ccnc2O1 (stereo not given) | · | · | 0 | 0 | 2 | 1
